From publication PMC4433557 (ACS chemical biology, 2015)
Where a SMILES comes first, the peptide text is derived from it. Where no end group is shown, it is not given here. [ ]: non-standard residue; d: D form. Phe(4-F) = N[C@@H](Cc1ccc(F)cc1)C(=O)O; pS = N[C@@H](COP(=O)(O)O)C(=O)O; βAla = NCCC(=O)O

Legend:
BRCA1 (BRCT)2 = BRCA1 (BRCT)2 (Homo sapiens, UniProt P38398); assay: isothermal titration calorimetry with TR-; assay type: binding; settings: ITC
[1] = tested on: phospho-CtIP and BRCA1 (BRCT)2; assay: pull down-western of phospho-CtIP-myc from cell lysates with BRCA1; assay type: binding; settings: synthesized peptide, increasing concentrations
[2] = biological target: BRCA1 (BRCT)2 (thioredoxin-(BRCT)2 fusion) (Homo sapiens, UniProt P38398); assay: competition fluorescence polarization assay against FAM-β-A-pSPTF-NH2; assay type: binding
Outline: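 Competition fluorescence polarization: 20 nM FAM-β-A-pSPTF tracer plus 2.7 μM thioredoxin-(BRCT)2 fusion, titrated with variable concentrations of test peptide. IC50 obtained by fitting a four-parameter logistic equation.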

[3] = biological target: BACH1-derived tetrapeptide (Homo sapiens) (UniProt Q9BX63); settings: cited from earlier work
Chain of BACH1-derived tetrapeptide (Homo sapiens) (Q9BX63 whole entry, looked up, tested part not stated): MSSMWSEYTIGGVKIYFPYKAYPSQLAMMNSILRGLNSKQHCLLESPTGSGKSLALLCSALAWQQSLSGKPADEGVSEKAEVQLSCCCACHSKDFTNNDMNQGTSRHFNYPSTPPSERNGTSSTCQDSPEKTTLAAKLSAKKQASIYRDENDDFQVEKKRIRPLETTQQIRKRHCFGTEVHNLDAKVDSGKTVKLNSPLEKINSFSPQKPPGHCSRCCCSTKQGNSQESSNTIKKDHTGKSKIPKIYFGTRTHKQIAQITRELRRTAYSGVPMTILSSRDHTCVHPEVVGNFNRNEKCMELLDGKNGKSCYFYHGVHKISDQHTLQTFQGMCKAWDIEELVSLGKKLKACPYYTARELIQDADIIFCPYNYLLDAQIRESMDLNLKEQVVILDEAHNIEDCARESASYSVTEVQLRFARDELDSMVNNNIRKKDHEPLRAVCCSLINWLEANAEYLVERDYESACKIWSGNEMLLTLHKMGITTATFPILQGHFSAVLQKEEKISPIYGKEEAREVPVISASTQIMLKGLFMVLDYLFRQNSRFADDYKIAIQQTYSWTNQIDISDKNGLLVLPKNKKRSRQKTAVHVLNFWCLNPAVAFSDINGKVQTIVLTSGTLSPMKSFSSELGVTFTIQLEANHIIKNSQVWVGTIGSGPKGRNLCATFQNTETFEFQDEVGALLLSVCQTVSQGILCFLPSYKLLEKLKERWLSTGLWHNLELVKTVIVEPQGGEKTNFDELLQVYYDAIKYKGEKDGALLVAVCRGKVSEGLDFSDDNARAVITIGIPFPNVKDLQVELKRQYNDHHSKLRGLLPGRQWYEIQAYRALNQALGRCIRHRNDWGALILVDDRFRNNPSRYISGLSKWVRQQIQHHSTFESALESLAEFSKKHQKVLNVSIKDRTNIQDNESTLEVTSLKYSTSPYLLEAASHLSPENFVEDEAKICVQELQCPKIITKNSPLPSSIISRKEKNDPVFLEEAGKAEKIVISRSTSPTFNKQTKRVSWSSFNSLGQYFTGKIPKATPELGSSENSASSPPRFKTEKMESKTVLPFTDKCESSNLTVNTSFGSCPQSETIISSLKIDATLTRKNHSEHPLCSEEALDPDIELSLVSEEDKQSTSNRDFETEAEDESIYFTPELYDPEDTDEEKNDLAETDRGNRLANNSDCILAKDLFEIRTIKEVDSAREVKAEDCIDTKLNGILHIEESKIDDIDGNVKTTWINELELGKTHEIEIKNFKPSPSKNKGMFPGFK

GST-BRCA1 (BRCT)2 S1655A = assay: fluorescence polarization binding to GST-BRCA1; parameters: species or system human; settings: FP; fluorescent peptides FAM-β-Ala-8.6 or FITC-BACH1 peptide
Outline: (§1)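 Direct fluorescence polarization of GST-BRCA1 (BRCT)2 point mutants and wild type, using either the labelled BACH1 phosphopeptide (FITC-[…]-NH2) or FAM-β-Ala-labelled test peptide as probe. KD for each mutant was determined by FP, then normalized to the wild-type GST-(BRCT)2 KD.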

GST-BRCA1 (BRCT)2 K1702M = assay: fluorescence polarization binding to GST-BRCA1; parameters: species or system human; settings: FP; FITC-BACH1 peptide
Outline: as §1

GST-BRCA1 (BRCT)2 E1698A = assay: fluorescence polarization binding to GST-BRCA1; parameters: species or system human; settings: FP; FITC-BACH1 peptide
Outline: as §1

GST-BRCA1 (BRCT)2 N1774A = assay: fluorescence polarization binding to GST-BRCA1; parameters: species or system human; settings: FP; FITC-BACH1 peptide
Outline: as §1

[4] = biological target: thioredoxin-(BRCT)2 fusion (human) (UniProt P38398); assay: fluorescence polarisation
[5] = biological target: thioredoxin-(BRCT)2 fusion (human) (UniProt P38398); assay: ITC
[6] = biological target: GST-BRCA1 (BRCT)2 K1702M (human) (UniProt P38398); assay: fluorescence polarisation

## 8.6 Nat: peptide 8.6 with the two 4FPhe substituted with Phe (MCTIDFDEYRFRKT)
BRCA1 (BRCT)2
  binding after substitution of the two 4FPhe with Phe: did not significantly abrogate binding
[1]
  blocking of binding of phospho-CtIP and BRCA1 in cell lysates: able to block the binding

## 8.6E8pS: mutant of peptide 8.6 containing the Glu to pSer mutation (MCTID[Phe(4-F)]D[pS]YR[Phe(4-F)]RKT)
BRCA1 (BRCT)2; 25 °C, pH 7.4, TR-(BRCT)2 20 uM, peptide 214 μM
  fold lower KD than peptide 8.6: 10 fold

## CC[C@H](C)[C@H](NC(=O)[C@H](Cc1ccc(F)cc1)NC(=O)[C@H](CC(=O)O)NC(=O)[C@H](CC(N)=O)NC(=O)[C@H](CS)NC(=O)[C@H](CCSC)NC(C)=O)C(=O)N[C@@H](Cc1ccc(F)cc1)C(=O)N[C@@H](CCCNC(=N)N)C(=O)N[C@@H](CCCNC(=N)N)C(=O)N[C@@H](CO)C(=O)N[C@H](C(=O)N[C@@H](Cc1ccc(F)cc1)C(=O)N[C@@H](CCCNC(=N)N)C(=O)N[C@@H](C)C(N)=O)[C@@H](C)O [8.1] (Ac-MCND[Phe(4-F)]I[Phe(4-F)]RRST[Phe(4-F)]RA-NH2)
[2]
  IC50: 24 ± 2 µM

## CC[C@H](C)[C@H](NC(=O)[C@H](Cc1ccc(F)cc1)NC(=O)[C@H](CC(=O)O)NC(=O)[C@H](CO)NC(=O)[C@H](CS)NC(=O)[C@H](CCSC)NC(C)=O)C(=O)N[C@@H](Cc1ccc(F)cc1)C(=O)N[C@@H](CO)C(=O)N[C@@H](CCCNC(=N)N)C(=O)N[C@@H](CCCNC(=N)N)C(=O)N[C@H](C(=O)N[C@@H](Cc1ccc(O)cc1)C(=O)N[C@H](C(=O)N[C@@H](Cc1ccc(F)cc1)C(N)=O)[C@@H](C)O)[C@@H](C)O [8.2] (Ac-MCSD[Phe(4-F)]I[Phe(4-F)]SRRTYT[Phe(4-F)]-NH2)
[2]
  IC50: 49 ± 5 µM

## CSCC[C@H](NC(C)=O)C(=O)N[C@@H](CS)C(=O)N[C@@H](Cc1ccc(O)cc1)C(=O)N[C@@H](CC(=O)O)C(=O)N[C@@H](Cc1ccc(F)cc1)C(=O)N[C@@H](CC(=O)O)C(=O)N[C@H](C(=O)N[C@H](C(=O)N[C@@H](CC(N)=O)C(=O)N[C@@H](CC(=O)O)C(=O)N[C@@H](Cc1c[nH]cn1)C(=O)N[C@H](C(=O)N[C@@H](Cc1ccc(F)cc1)C(N)=O)[C@@H](C)O)[C@@H](C)O)[C@@H](C)O [8.5] (HELM PEPTIDE1{[ac].M.C.Y.D.[O=C([C@H](Cc1ccc(F)cc1)N[*:1])[*:2]].D.T.T.N.D.H.T.[O=C([C@H](Cc1ccc(F)cc1)N[*:1])[*:2]].[am]}$$$$V2.0)
[2]
  IC50: 26 ± 2 µM

## BRCA1 BRCT2 (from UniProt P38398)
[3]
  Kd: 0.19 µM

## FITC-SRSTpSTPFNK-NH2 [pSer peptide]
GST-BRCA1 (BRCT)2 S1655A
  binding to S1655A mutant versus wild type: completely abolished recognition
GST-BRCA1 (BRCT)2 K1702M
  binding to K1702M mutant versus wild type: completely abolished recognition
GST-BRCA1 (BRCT)2 E1698A
  change in affinity, E1698A versus wild type: no significant change in affinity
GST-BRCA1 (BRCT)2 N1774A
  change in affinity, N1774A versus wild type: no significant change in affinity

## Y9A: Tyr to Ala mutant of peptide 8.6 (MCTID[Phe(4-F)]DEAR[Phe(4-F)]RKT)
[2]; competition FP, TR-BRCA1 (BRCT)2 2.5 μM, FAM-β-Ala-pSPTF-NH2 20 nM
  competitive binding of alanine mutant relative to wild-type 8.6: competed more effectively for binding than the wild-type 8.6

B1: peptide 8.6 (peptide)
peptide: MCTIDFDEYRFRKT
HELM: PEPTIDE1{[ac].M.C.T.I.D.[O=C([C@H](Cc1ccc(F)cc1)N[*:1])[*:2]].D.E.Y.R.[O=C([C@H](Cc1ccc(F)cc1)N[*:1])[*:2]].R.K.T.[am]}$$$$V2.0
SMILES: CC[C@H](C)[C@H](NC(=O)[C@@H](NC(=O)[C@H](CS)NC(=O)[C@H](CCSC)NC(C)=O)[C@@H](C)O)C(=O)N[C@@H](CC(=O)O)C(=O)N[C@@H](Cc1ccc(F)cc1)C(=O)N[C@@H](CC(=O)O)C(=O)N[C@@H](CCC(=O)O)C(=O)N[C@@H](Cc1ccc(O)cc1)C(=O)N[C@@H](CCCNC(=N)N)C(=O)N[C@@H](Cc1ccc(F)cc1)C(=O)N[C@@H](CCCNC(=N)N)C(=O)N[C@@H](CCCCN)C(=O)N[C@H](C(N)=O)[C@@H](C)O
[4]
  IC50: 10 µM
[5]
  Kd: 3.7 µM
  dH (printed as a magnitude; the paper calls it negative): 24.6 kcal/mol

B2: FAM-β-Ala-…-NH2 (peptide)
peptide: {FAM-βAla}-MCTIDFDEYRFRKT-NH2
[6]
  fold reduction in binding against wild-type GST-BRCA1 (BRCT)2: 6 fold

B3: peptide 8.6E8pS (peptide)
peptide: MCTID[Phe(4-F)]D[pS]YR[Phe(4-F)]RKT
[5]
  fold lower KD than peptide 8.6: 10 fold
